Results collected from several papers.
Compare with care: the assays were run in different laboratories.
Cell line: HCT-116
Observed: cell growth or viability

| Compound | test | setting | IC50 |
| --- | --- | --- | --- |
| CN[C@@H]1C[C@H]2O[C@@](C)([C@@H]1OC)n1c3ccccc3c3c4c(c5c6ccccc6n2c5c31)C(=O)NC4 | MTT |  | 15 nM |
| CCC1(OC(=O)C(C)c2ccc3cc(OC)ccc3c2)C(=O)OCc2c1cc1n(c2=O)Cc2cc3cc4c(cc3nc2-1)OCO4 (stereo not shown) | MTT |  | 2340 nM |
| COc1ccc2[nH]cc(CCNc3nccc(Nc4cccc5c4ccn5C)n3)c2c1 | fluorescence | 72 h | 9.2 nM |
| N.N.[Cl][Pt][Cl] | SRB |  | 5300 nM |
| CC[C@@]1(OC(=O)Cc2c(C)n(C(=O)c3ccc(Cl)cc3)c3ccc(OC)cc23)C(=O)OCc2c1cc1n(c2=O)Cc2cc3cc4c(cc3nc2-1)OCO4 | MTT |  | 46 nM |
| CSC(=NNC(=O)c1ccc(O)cc1)SC | MTT | 5 days | > 100000 nM |
| N.N.[Cl][Pt][Cl] | MTS | 72 h | 41700 nM |
| CC[C@@]1(OC(=O)[C@@H](N)C(C)C)C(=O)OCc2c1cc1n(c2=O)Cc2cc3cc4c(cc3nc2-1)OCO4 | MTT |  | 46 nM |
| O=c1ccc2cc3ccoc3cc2o1 | WST-1 | 48 h | 26100 nM |
| COc1cc2c3c(n(CCCN4CCOCC4)c(=O)c2cc1OC)-c1cc2c(cc1C3=O)OCO2 |  | 72 h | 0.618 µg/mL |
| COc1ccc2c(c1)[nH]c1c(C)nccc12 | MTT | 72 h | 25100 nM |
| O=c1ccc2ccc3occc3c2o1 | WST-1 | 48 h | 8700 nM |
| CC[C@@]1(O)C(=O)OCc2c1cc1n(c2=O)Cc2cc3cc4c(cc3nc2-1)OCO4 | MTT | 72 h | 14 nM |
| N.N.[Cl][Pt][Cl] |  | 48 h | 16300 nM |
| CC[C@@]1(OC(=O)[C@@H](N)CCCCN)C(=O)OCc2c1cc1n(c2=O)Cc2cc3cc4c(cc3nc2-1)OCO4 | MTT |  | 28 nM |
| CC1=C(O)C(=O)C=C2C1=CC=C1[C@@]2(C)CC[C@@]2(C)[C@@H]3C[C@](C)(C(=O)O)CC[C@]3(C)CC[C@]12C | MTT | 48 h | 430 nM |
| CC[C@@]1(OC(=O)[C@@H](N)CCSC)C(=O)OCc2c1cc1n(c2=O)Cc2cc3cc4c(cc3nc2-1)OCO4 | MTT |  | 56 nM |
| CSC(=NNC(=O)c1ccc(Cl)c(Cl)c1)SC | MTT | 5 days | 28000 nM |
| CC1=C(O)C(=O)C=C2C1=CC=C1[C@@]2(C)CC[C@@]2(C)[C@@H]3C[C@](C)(C(=O)OCCCn4cc(C=O)c5ccccc54)CC[C@]3(C)CC[C@]12C | MTT | 48 h | 570 nM |
